Data: article PMC12900291 (European journal of medicinal chemistry, 2025)
Where “and” joins values, the source holds several entries; their conditions need not be identical. Equal entries are not always repeated.

Experiments:
Intrinsic clearance = assay type: in vitro ADME, human; settings: for Thalf: human liver S9 0.5 mg/mL, 1 μM compound, NADPH, 37 °C; for microsomal CLint at 1 μM: human, liver S9 fraction, pH 7.4
SERCA2a [1] = molecular target: T1, SERCA2a (Sus scrofa, UniProt P11607); assay: NADH-coupled enzyme-linked Ca2+-ATPase activity assay in cardiac SR vesicles; assay type: biochemical, porcine; settings: for Max increase (%): vs no compound
SERCA2a [2] = molecular target: T1, SERCA2a; assay: oxalate-based Ca2+-uptake; assay type: biochemical, porcine; settings: cardiac SR
In short: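 Porcine left-ventricular SR vesicles (30 μg/mL) were prepared by differential centrifugation. Buffer: 50 mM MOPS, 100 mM KCl, 30 mg/mL sucrose, 10 mM potassium oxalate, 2 μM Fluo-4, free Ca2+ at pCa 8.0, 6.2 or 5.4, test compound 0.048–50 μM (two-fold series). Incubation 20 min at 22 °C, dark; 5 mM MgATP start; Fluo-4 decrease (ex 485/em 520 nm) tracked 15 min. Basal pCa 8.0 rate subtracted; Hill fit gives EC50 and % effect.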

[3] = Ca2+-ATPase [Ca2+]MAX EC50 (μM), [Ca2+]MAX (pCa 5.4), cardiac SR
[4] = Ca2+-ATPase [Ca2+]MID EC50 (μM), [Ca2+]MID (pCa 6.2), cardiac SR
[5] = Ca2+-ATPase activity, [Ca2+]MAX (pCa 5.4), mean±SD, n=4-6
[6] = Ca2+-Uptake [Ca2+]MAX EC50 (μM), [Ca2+]MAX (pCa 5.4)
[7] = Ca2+-Uptake [Ca2+]MID EC50 (μM), [Ca2+]MID (pCa 6.2)

T1 sequence (P11607 1-997 isoform P11607-2): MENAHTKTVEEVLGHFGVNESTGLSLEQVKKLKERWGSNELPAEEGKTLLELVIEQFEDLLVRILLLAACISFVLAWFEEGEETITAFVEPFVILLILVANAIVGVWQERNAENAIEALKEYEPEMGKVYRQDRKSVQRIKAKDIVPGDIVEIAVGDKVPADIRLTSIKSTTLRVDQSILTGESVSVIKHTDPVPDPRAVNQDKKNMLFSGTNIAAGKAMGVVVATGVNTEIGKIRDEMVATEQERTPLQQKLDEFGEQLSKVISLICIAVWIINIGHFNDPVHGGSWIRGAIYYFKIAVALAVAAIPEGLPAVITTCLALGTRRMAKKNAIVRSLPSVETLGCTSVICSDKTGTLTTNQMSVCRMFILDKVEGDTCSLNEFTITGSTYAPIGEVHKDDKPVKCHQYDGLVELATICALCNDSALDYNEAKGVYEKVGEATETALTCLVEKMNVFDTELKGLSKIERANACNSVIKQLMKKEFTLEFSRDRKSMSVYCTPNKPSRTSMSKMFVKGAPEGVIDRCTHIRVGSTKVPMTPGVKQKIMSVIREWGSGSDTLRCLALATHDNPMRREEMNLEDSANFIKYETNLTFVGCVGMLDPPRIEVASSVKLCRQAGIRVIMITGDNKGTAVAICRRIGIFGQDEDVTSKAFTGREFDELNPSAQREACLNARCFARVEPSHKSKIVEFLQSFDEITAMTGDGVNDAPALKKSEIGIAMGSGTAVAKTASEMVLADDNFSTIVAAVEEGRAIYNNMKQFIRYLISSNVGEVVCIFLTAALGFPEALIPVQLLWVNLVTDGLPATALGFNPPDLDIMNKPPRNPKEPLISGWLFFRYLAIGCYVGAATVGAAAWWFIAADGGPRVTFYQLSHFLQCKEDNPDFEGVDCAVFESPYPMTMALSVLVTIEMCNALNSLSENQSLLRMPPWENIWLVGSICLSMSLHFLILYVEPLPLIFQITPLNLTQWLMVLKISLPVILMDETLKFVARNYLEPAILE

SMILES	Max increase (%) (SERCA2a [1]; [5])	further results
CCCN(Cc1ccccc1OC)C(=O)c1cccc(Br)c1F [Compound 24, 3-Bromo-2-fluoro-N-(2-methoxybenzyl)-N-propylbenzamide]	48±4.6%	Thalf (Intrinsic clearance): 51.3 min; microsomal CLint at 1 μM (Intrinsic clearance): 25 ± 4 µL/min/mg; EC50 (SERCA2a [1]; [3]): 3.4 ± 0.29 µM; EC50 (SERCA2a [1]; [4]): 3.3 ± 1.9 µM; Ca2+-ATPase [Ca2+]MAX % effect (SERCA2a [1]; [Ca2+]MAX (pCa 5.4), cardiac SR): 48±4.6%; Ca2+-ATPase [Ca2+]MID % effect (SERCA2a [1]; [Ca2+]MID (pCa 6.2), cardiac SR): 25±5.6%; EC50 (SERCA2a [2]; [6]): 1.4 ± 0.65 µM; EC50 (SERCA2a [2]; [7]): 0.83 ± 0.3 µM; Ca2+-Uptake [Ca2+]MAX % effect (SERCA2a [2]; [Ca2+]MAX (pCa 5.4)): 12±3.0%; Ca2+-Uptake [Ca2+]MID % effect (SERCA2a [2]; [Ca2+]MID (pCa 6.2)): 8.5±3.3%
CCCN(Cc1ccccc1OC)C(=O)c1cc(F)cc(Br)c1 [Compound 26, 3-Bromo-5-fluoro-N-(2-methoxybenzyl)-N-propylbenzamide]	33±6.5%	Thalf (Intrinsic clearance): 62.4 min; microsomal CLint at 1 μM (Intrinsic clearance): 22 ± 1.1 µL/min/mg; EC50 (SERCA2a [1]; [3]): 2.2 ± 0.27 µM; EC50 (SERCA2a [1]; [4]): 2.1 ± 0.88 µM; EC50 (SERCA2a [2]; [6]): 0.54 ± 0.3 µM; EC50 (SERCA2a [2]; [7]): > 50 µM; Ca2+-Uptake [Ca2+]MAX EC50 (μM) (SERCA2a [2]; [Ca2+]MAX (pCa 5.4)): decreased
CCCN(Cc1ccccc1OC)C(=O)c1cccc(Br)n1 [Compound 27, 6-Bromo-N-(2-methoxybenzyl)-N-propylpicolinamide]	46±7.8%	–
CCCN(Cc1ccccc1OC)C(=O)c1cncc(Br)c1 [Compound 28, 5-Bromo-N-(2-methoxybenzyl)-N-propylnicotinamide]	28±5.7%	–
CCCN(Cc1ccccc1OC)C(=O)c1ccnc(Br)c1 [Compound 29, 2-Bromo-N-(2-methoxybenzyl)-N-propylisonicotinamide]	21±4.9%	–
COc1ccccc1CNC(=O)c1cc(C)c(C)s1 [Compound 30, N-(2-methoxybenzyl)-4,5-dimethylthiophene-2-carboxamide]	24±9.1%	–
COc1ccccc1CN(C)C(=O)c1cc(C)c(C)s1 [Compound 31, N-(2-Methoxybenzyl)-N,4,5-trimethylthiophene-2-carboxamide]	52±9.2%	–
COc1ccccc1CN(C(=O)c1cc(C)c(C)s1)C(C)C [Compound 34, N-Isopropyl-N-(2-methoxybenzyl)-4,5-dimethylthiophene-2-carboxamide]	43±7.9%	–
COc1ccccc1CN(C(=O)c1cc(C)c(C)s1)C1CC1 [Compound 35, N-Cyclopropyl-N-(2-methoxybenzyl)-4,5-dimethylthiophene-2-carboxamide]	46±8.9%	–
COc1ccccc1CN(CCO)C(=O)c1cc(C)c(C)s1 [Compound 36, N-(2-Hydroxyethyl)-N-(2-methoxybenzyl)-4,5-dimethylthiophene-2-carboxamide]	abolished	–
COc1ccccc1CN(CCCF)C(=O)c1cc(C)c(C)s1 [Compound 39, N-(3-Fluoropropyl)-N-(2-methoxybenzyl)-4,5-dimethylthiophene-2-carboxamide]	22% and 22±8.6%	–
COc1ccccc1CN(CCC(F)F)C(=O)c1cc(C)c(C)s1 [Compound 40, N-(3,3-Difluoropropyl)-N-(2-methoxybenzyl)-4,5-dimethylthiophene-2-carboxamide]	91% and 91±12.6%	–
COc1ccccc1CN(CCC(F)(F)F)C(=O)c1cc(C)c(C)s1 [Compound 41, N-(2-Methoxybenzyl)-4,5-dimethyl-N-(3,3,3-trifluoropropyl)thiophene-2-carboxamide]	75% and 75±8.6%	–
COc1cccc2c1CN(C(=O)c1cc(C)c(C)s1)CC2 [Compound 42, (4,5-diMethylthiophen-2-yl)(8-methoxy-3,4-dihydroisoquinolin-2(1H)-yl)methanone]	22% and 22±6.4%	–
CCCN(Cc1ccccc1)C(=O)c1cc(C)c(C)s1 [Compound 44, N-Benzyl-4,5-dimethyl-N-propylthiophene-2-carboxamide]	abolished activity	–
CCCN(Cc1ccccc1F)C(=O)c1cc(C)c(C)s1 [Compound 48, N-(2-Fluorobenzyl)-4,5-dimethyl-N-propylthiophene-2-carboxamide]	89% and 89±24%	–
CCCN(Cc1ccncc1F)C(=O)c1cc(C)c(C)s1 [Compound 50, N-((3-Fluoropyridin-4-yl)methyl)-4,5-dimethyl-N-propylthiophene-2-carboxamide]	ablated activity	–
CCN(Cc1ccccc1OC)C(=O)c1cccc(Br)c1 [Compound 51, 3-Bromo-N-ethyl-N-(2-methoxybenzyl)benzamide]	46±6.3%	–
CCN(Cc1ccccc1OC)C(=O)c1cccc(Br)c1F [Compound 52, 3-Bromo-N-ethyl-2-fluoro-N-(2-methoxybenzyl)benzamide]	46±7.4%	–
CCN(Cc1ccccc1OC)C(=O)c1ccc(F)c(Br)c1 [Compound 53, 3-Bromo-N-ethyl-4-fluoro-N-(2-methoxybenzyl)benzamide]	45±8.4%	–
CCN(Cc1ccccc1OC)C(=O)c1cc(F)c(C)c(Br)c1 [Compound 54, 3-Bromo-N-ethyl-5-fluoro-N-(2-methoxybenzyl)-4-methylbenzamide]	–	Max decrease (%) (SERCA2a [1]; [5]): −70±3.4%; inhibition at 50 µM (SERCA2a [1]; read-out: inhibition of Ca2+-ATPase activity): 70%
